Laboratory results: paper PMC12401554 (Archives of toxicology, 2023)

How the values were obtained:
[1] = tested on: 2D HepaRG cells; experiment: CometChip assay; assay type: cell-based, human; settings: 24-h exposure; for Fold increase of DNA damage over the vehicle control: at the maximum concentration shown in the table
[2] = tested on: 3D HepaRG spheroids; experiment: HT flow-cytometry-based MN assay in 3D HepaRG spheroids; assay type: cell-based, human; settings: for Fold increase of MN formation over the vehicle control: at the maximum concentration shown in the table
[3] = ref European Chemicals Agency (ECHA) Classification and Labelling Inventory; cited from earlier work
[4] = tested on: 2D HepaRG cells; experiment: HT flow-cytometry-based MN assay in 2D HepaRG cells; assay type: cell-based, human; settings: for Fold increase of MN formation over the vehicle control: at the maximum concentration shown in the table
[5] = tested on: 3D HepaRG spheroids; experiment: CometChip assay; assay type: cell-based, human; settings: for Outcome, CometChip assay / Fold increase of DNA damage over the vehicle control: 24-h exposure; for Fold increase of DNA damage over the vehicle control: at the maximum concentration shown in the table; for BMC50 estimate for DNA strand breakage, rank among the eight nitrosamines: PROAST exponential model
[6] = tested on: 3D HepaRG spheroids; experiment: MultiFlow DNA damage assay; assay type: cell-based, human; settings: 3D HepaRG cultures, PROAST exponential model
Method in brief: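 Spheroids were exposed for 24 h in differentiation medium containing 100 ng/ml hEGF, then kept 5 days in the same medium without test compound. They were dissociated with Accutase and stained 1 h at room temperature for γH2A.X, phospho-H3 and P53, then analysed by flow cytometry. Responses are median-fluorescence fold-changes versus vehicle. BMC50 (50% increase over vehicle; 90% CI) came from exponential-model benchmark analysis with compound as covariate.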

[7] = ref IARC Monographs, Volumes 1–133; IARC 1978; cited from earlier work
[8] = tested on: Namalva cells; settings: human Burkitt lymphoblastoid cell line, ref Janzowski et al. 1989; cited from earlier work
[9] = tested on: rat; settings: ref Lhasa Carcinogenicity Database; cited from earlier work
[10] = tested on: CYP2A6-expressing TK6 cells; settings: ref Li et al. 2022; cited from earlier work
[11] = tested on: wild-type TK6 cells or TK6 cells transduced with human CYP1A1, 2A6, 2E1, or 3A4 genes; settings: ref Li et al. 2022; cited from earlier work
[12] = tested on: rat; settings: ref Ambient water quality criteria for nitrosamines, US Environmental Protection Agency; cited from earlier work
[13] = tested on: animal species, including frog, rodent, rabbit, and monkey; settings: ref Bogovski and Bogovski 1981; cited from earlier work
[14] = tested on: 3D HepaRG spheroids; experiment: ATP assay; assay type: cell-based, human; settings: 24-h exposure, at concentrations up to 10 mM
Method in brief: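 Differentiated HepaRG cells (passages 16–19) were seeded at 5 × 10^3 cells per spheroid in ultra-low-attachment plates. On Day 10, 7–8 spheroids were pooled per well and exposed for 24 h at 37 °C in 5% CO2, with final DMSO ≤1%. ATP was measured with the CellTiter-Glo 3D kit as % of vehicle control, from at least three independent experiments.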

[15] = tested on: 2D HepaRG cells; experiment: ATP assay; assay type: cell-based, human; settings: 24-h exposure, at concentrations up to 10 mM
Method in brief: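 Differentiated HepaRG cells (passages 16–19) replated at 5 × 10^4 cells/well as 2D monolayers and treated 3 days after seeding. Exposure was 24 h at 37 °C in 5% CO2 in differentiation medium, with final DMSO ≤1%. Viability was read by CellTiter-Glo luminescence as %ATP relative to vehicle control, from at least three independent experiments.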

[16] = tested on: Sprague–Dawley rats; settings: treated 5 days each week with 1.8 or 12 mg NDIPA for 50 or 40 weeks; ref Lijinsky and Taylor 1979; cited from earlier work

Row | Compound | Outcome, CometChip assay [1] | Fold increase of DNA damage over the vehicle control [1] | MN response (in words) [2] | Outcome, MN assay [2] | Fold increase of MN formation over the vehicle control [2] | ECHA classification [3] | MN response (in words) [4] | Outcome, MN assay [4] | Fold increase of MN formation over the vehicle control [4] | Outcome, CometChip assay [5] | Fold increase of DNA damage over the vehicle control [5] | IARC group [7] | Gold TD50 in rat [9] | Phosphorylation of histone H2A.X (γH2A.X) [10] | Oral rat LD50 [12] | Micronucleus (MN) formation [10] | also measured
1 | O=NN1CCN(C2CCCC2)CC1 [CPNP, N-cyclopentyl-4-nitrosopiperazine] | − (The ratio ≤ 1.5-fold (p ≥ 0.05 vs. vehicle control, green color)) | 0.9 fold | negative | − (The ratio ≤ 1.5-fold (p ≥ 0.05 vs. vehicle control, green color)) | 1.4 fold | Carc.1B | negative | − (The ratio ≤ 1.5-fold (p ≥ 0.05 vs. vehicle control, green color)) | 1.4 fold | + + (2 ≤ ratio < 5) | 2.3 fold |  |  |  |  |  | 
2 | CCCCN(CCCC)N=O [NDBA, N-nitrosodibutylamine] | + + (2 ≤ ratio < 5) | 2.4 fold |  | + + (2 ≤ ratio < 5) | 2.3 fold | Carc.2 |  | + (1.5 ≤ ratio < 2) | 1.5 fold | + + (2 ≤ ratio < 5) | 2.8 fold | 2B | 0.691 mg/kg/day | increased | 1200 mg/kg |  | BMC50 value for γH2A.X responses, rank among the eight nitrosamines [6]: lowest; Lowest concentration increasing MN formation [8]: 10 µM; Lowest concentration increasing sister chromatid exchanges [8]: 1 µM; MN frequency [11]: didn’t increase
3 | CCN(CC)N=O [NDEA, N-nitrosodiethylamine] | + + (2 ≤ ratio < 5) | 2.3 fold |  | + + (2 ≤ ratio < 5) | 2.2 fold | Carc.1A/1B; Muta.2 |  | + (1.5 ≤ ratio < 2) | 1.7 fold | + + (2 ≤ ratio < 5) | 2.6 fold | 2A | 0.0265 mg/kg/day | increased | 280 mg/kg | induced | Number of different animal species in which tumors were induced [13]: 26
4 | CC(C)N(N=O)C(C)C [NDIPA, N-nitrosodiisopropylamine] | − (The ratio ≤ 1.5-fold (p ≥ 0.05 vs. vehicle control, green color)) | 1.1 fold | negative | − (The ratio ≤ 1.5-fold (p ≥ 0.05 vs. vehicle control, green color)) | 1.2 fold | Carc.1B; Muta.1B | negative | − (The ratio ≤ 1.5-fold (p ≥ 0.05 vs. vehicle control, green color)) | 1.1 fold | + (1.5 ≤ ratio < 2) | 1.8 fold |  |  | increased | 850 mg/kg |  | BMC50 value for γH2A.X responses, rank among the eight nitrosamines [6]: highest; Cytotoxicity (ATP assay) [14]: less than 30%; Cytotoxicity (ATP assay) [15]: less than 30%; Carcinogenicity in Sprague–Dawley rats (in words) [16]: weak carcinogen; BMC50 estimate for DNA strand breakage, rank among the eight nitrosamines [5]: highest
5 | CN(C)N=O [NDMA, N-nitrosodimethylamine] | + + (2 ≤ ratio < 5) |  |  | + + (2 ≤ ratio < 5) |  | Carc.1B |  | + + (2 ≤ ratio < 5) |  | + + + (ratio ≥ 5 (p < 0.05, red color)) |  | 2A |  |  | 40 mg/kg |  | Number of different animal species in which tumors were induced [13]: 16; BMC50 estimate for %MN, rank among the five positive responses ([2]; PROAST exponential model): lowest; BMC50 estimate for DNA strand breakage, rank among the eight nitrosamines [5]: lowest
6 | CCN(N=O)C(C)C [NEIPA, N-nitrosoethylisopropylamine] | − (The ratio ≤ 1.5-fold (p ≥ 0.05 vs. vehicle control, green color)) | 1.5 fold | negative | − (The ratio ≤ 1.5-fold (p ≥ 0.05 vs. vehicle control, green color)) | 1.3 fold | Carc.1B | negative | − (The ratio ≤ 1.5-fold (p ≥ 0.05 vs. vehicle control, green color)) | 1.1 fold | + + (2 ≤ ratio < 5) | 2.4 fold |  |  | increased | 1100 mg/kg | induced | Cytotoxicity (ATP assay) [14]: less than 30%; Cytotoxicity (ATP assay) [15]: less than 30%
7 | CN(CCCC(=O)O)N=O [NMBA, N-nitroso-N-methyl-4-aminobutyric acid] | − (The ratio ≤ 1.5-fold (p ≥ 0.05 vs. vehicle control, green color)) | 1.0 fold |  | + (1.5 ≤ ratio < 2) | 1.8 fold | Carc.2 |  | − (The ratio ≤ 1.5-fold (p ≥ 0.05 vs. vehicle control, green color)) | 1.4 fold | + + (2 ≤ ratio < 5) | 2.3 fold |  | 0.982 mg/kg/day | increased |  | induced | 
8 | CN(N=O)c1ccccc1 [NMPA, N-nitrosomethylphenylamine] | − (The ratio ≤ 1.5-fold (p ≥ 0.05 vs. vehicle control, green color)) |  |  | + + (2 ≤ ratio < 5) |  | Carc.2 |  | − (The ratio ≤ 1.5-fold (p ≥ 0.05 vs. vehicle control, green color)) |  | + + (2 ≤ ratio < 5) |  |  |  | increased | 280 mg/kg | induced | 
